Reference: ChEMBL document CHEMBL1152963, “Synthesis and antimicrobial activity of 4-hydroxy-4-(pyridyl)alk-3-en-2-ones” (2009)
≈ marks a conversion by molar mass, not a printed value.

Key:
Type in all cases: functional
Staphylococcus aureus = experiment: Antimicrobial activity against Staphylococcus aureus ATCC 6538 after 24 hrs by dilution susceptibility assay; details: ATCC 6538, 24 h
How it was run: (§1)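 Broth microdilution MIC per CLSI recommendations, ATCC strains, 96-well format, no agitation; inoculum 2 × 10⁵ bacterial cells per well; incubated 24 h at 37 °C; MIC as average of 3 independent experiments.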

Escherichia coli = experiment: Antimicrobial activity against Escherichia coli […] after 24 hrs by dilution susceptibility assay; how it was run: as §1
Bacillus subtilis = experiment: Antimicrobial activity against Bacillus subtilis ATCC 11229 after 24 hrs by dilution susceptibility assay; details: ATCC 11229, 24 h; how it was run: as §1

MIC (Staphylococcus aureus) [µg/mL] | MIC (Escherichia coli) [µg/mL] | MIC (Bacillus subtilis) [µg/mL] | Compound
392 (≈ 2400 µM) | 402 (≈ 2460 µM) | 397 (≈ 2430 µM) | CC(=O)/C=C(\O)c1cccnc1
758 (≈ 3960 µM) | 391 (≈ 2040 µM) | 786 (≈ 4110 µM) | CCC(=O)C(C)C(=O)c1ccccn1 (stereo unspecified)
96.5 (≈ 470 µM) | 47.7 (≈ 232 µM) | 48.1 (≈ 235 µM) | CCCCC(=O)/C=C(\O)c1ccccn1
46.9 (≈ 287 µM) | 379 (≈ 2320 µM) | 190 (≈ 1160 µM) | CC(=O)/C=C(\O)c1ccccn1
380 (≈ 2150 µM) | 379 (≈ 2140 µM) | 374 (≈ 2110 µM) | CCC(=O)/C=C(\O)c1cccnc1
192 (≈ 1000 µM) | 97.8 (≈ 512 µM) | 97.2 (≈ 509 µM) | CCCC(=O)/C=C(\O)c1ccccn1
23.6 (≈ 133 µM) | 195 (≈ 1100 µM) | 211 (≈ 1190 µM) | CCC(=O)/C=C(\O)c1ccccn1
193 (≈ 1010 µM) | 94.1 (≈ 492 µM) | 200 (≈ 1050 µM) | CCCC(=O)/C=C(\O)c1cccnc1
95.5 (≈ 465 µM) | 95.4 (≈ 465 µM) | 95.4 (≈ 465 µM) | CCCCC(=O)/C=C(\O)c1cccnc1
95.1 (≈ 422 µM) | 95.8 (≈ 425 µM) | 94.6 (≈ 420 µM) | O=C(/C=C(\O)c1cccnc1)c1ccccc1
47.4 (≈ 210 µM) | 24.1 (≈ 107 µM) | 24.5 (≈ 109 µM) | O=C(/C=C(\O)c1ccccn1)c1ccccc1
3.19 (≈ 9.13 µM) | 6.99 (≈ 20 µM) | 12.5 (≈ 35.7 µM) | CC1(C)S[C@@H]2[C@H](NC(=O)[C@H](N)c3ccccc3)C(=O)N2[C@H]1C(=O)O [AMPICILLIN]
